Reference: ChEMBL document CHEMBL1124697, “A new family of water-soluble, third generation antitumor platinum complexes” (J Med Chem, 1989)
Values joined by “and” are separate entries in the source; they are usually repeats but may differ in a detail not shown here. Equal entries are not always repeated. Active and inactive are the calls of the source.

Key:
[1] = Water solubility was determined; type: ADME; details: buffer
B16 [2] = assay: Percent increase in life span when compound administered at 12.5 mg/kg against B-16 melanoma cells in […] mice; type: functional; details: Mus musculus
Procedure, shortened: (§1)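 Median % increase in life span versus controls and % survivors are recorded at the optimal dose. ILS ≥25% counts as active, and a ≥15% reduction in ILS or body weight counts as toxic.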

B16 [3] = assay: Percent increase in life span when compound administered at 25 mg/kg against B-16 melanoma cells in […] mice; type: functional, organism-based; design: dose 25 mg/kg; details: Mus musculus
Procedure, shortened: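 B-16 melanoma in […] mice; compounds given ip daily on days 1–9 relative to tumor inoculation, animals followed 60 days. Read-out median % increase in life span over controls at optimal dose with % survivors; activity threshold ILS ≥25%; ≥15% reduction in ILS or body weight versus controls rated toxic.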

B16 [4] = assay: Percent survivors when compound administered at 12.5 mg/kg against B-16 melanoma cells in […] mice; type: functional; details: Mus musculus; procedure, shortened: as §1
B16 [5] = assay: Percent survivors when compound administered at 25 mg/kg against B-16 melanoma cells in […] mice; type: functional, organism-based; design: dose 25 mg/kg; details: Mus musculus; procedure, shortened: as §1
Colon 26 [6] = assay: Percent in life span when compound administered at 100 mg/kg againstColon 26 cells in balb/C mice; type: functional, organism-based; design: dose 100 mg/kg; details: Mus musculus
Procedure, shortened: (§2)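 Colon 26 in Balb/C mice. Test agents given ip on days 1, 5 and 9 relative to tumor inoculation; mice observed 30 days. Median % increase in life span at optimal dose, with % survivors noted; ILS ≥25% over controls required for activity; ILS or body weight reduced ≥15% versus controls rated toxic.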

Colon 26 [7] = assay: Percent survivors when compound administered at 50 mg/kg againstColon 26 cells in balb/C mice; type: functional, organism-based; design: dose 50 mg/kg; details: Mus musculus
Procedure, shortened: (§3)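 Colon 26 tumor in Balb/C mice. Dosing ip on days 1, 5 and 9 after tumor inoculation, with a 30-day observation period. Readouts are median % increase in life span over control mice and % survivors, given at the optimal dose. Activity threshold is ILS ≥25%. A ≥15% drop in ILS or body weight is rated toxic.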

Colon 26 [8] = assay: Percent survivors when compound administered at 100 mg/kg againstColon 26 cells in balb/C mice; type: functional, organism-based; design: dose 100 mg/kg; details: Mus musculus; procedure, shortened: as §3
L1210 [9] = assay: Percent survivors when compound administered at 50 mg/kg against L1210 leukemia cells in BDF1 mice; type: functional, organism-based; design: dose 50 mg/kg; details: Mus musculus
Procedure, shortened: (§4)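 BDF1 mice inoculated with P388, L1210 or cisplatin-resistant L1210 leukemia. Compound given ip on days 1, 5 and 9 relative to tumor inoculation, and mice observed for 30 days. Median % increase in life span over controls and % survivors are reported at the optimal dose. Activity requires ILS ≥25%. Toxicity is rated when ILS or body weight is reduced by ≥15%.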

L1210 [10] = assay: Percent increase in life span when compound administered at 50 mg/kg against L1210 leukemia cells in BDF1 mice; type: functional, organism-based; design: dose 50 mg/kg; details: Mus musculus
Procedure, shortened: (§5)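 BDF1 mice bearing P388, L1210 or cisplatin-resistant L1210 leukemia; ip dosing on days 1, 5 and 9 relative to tumor inoculation, 30-day observation. Median % ILS over controls at optimal dose plus % survivors; ≥25% ILS counted as active, ≥15% reduction in ILS or body weight over controls rated toxic.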

L1210 [11] = assay: Percent increase in life span when compound administered at 50 mg/kg against L1210 cisplatin resistant leukemia cells in BDF1 mice; type: functional, organism-based; design: dose 50 mg/kg; details: Mus musculus; procedure, shortened: as §5
L1210 [12] = assay: Percent survivors when compound administered at 50 mg/kg against L1210 cisplatin resistant leukemia cells in BDF1 mice; type: functional, organism-based; design: dose 50 mg/kg; details: Mus musculus; procedure, shortened: as §4
Colon 26 [13] = assay: Percent in life span when compound administered at 25 mg/kg against Colon 26 cells in balb/C mice; type: functional, organism-based; design: dose 25 mg/kg; details: Mus musculus; procedure, shortened: as §2
Colon 26 [14] = assay: Percent survivors when compound administered at 25 mg/kg against Colon 26 cells in balb/C mice; type: functional, organism-based; design: dose 25 mg/kg; details: Mus musculus; procedure, shortened: as §3
L1210 [15] = assay: Percent survivors when compound administered at 25 mg/kg against L1210 leukemia cells in BDF1 mice; type: functional, organism-based; design: dose 25 mg/kg; details: Mus musculus; procedure, shortened: as §4
L1210 [16] = assay: Percent increase in life span when compound administered at 25 mg/kg against L1210 leukemia cells in BDF1 mice; type: functional, organism-based; design: dose 25 mg/kg; details: Mus musculus; procedure, shortened: as §5
L1210 [17] = assay: Percent increase in life span when compound administered at 25 mg/kg against L1210 cisplatin resistant leukemia cells in BDF1 mice; type: functional, organism-based; design: dose 25 mg/kg; details: Mus musculus; procedure, shortened: as §5
L1210 [18] = assay: Percent survivors when compound administered at 25 mg/kg against L1210 cisplatin resistant leukemia cells in BDF1 mice; type: functional, organism-based; design: dose 25 mg/kg; details: Mus musculus; procedure, shortened: as §4
P388 [19] = assay: Percent survivors when compound administered at 25 mg/kg against P388 leukemia cells in BDF1 mice; type: functional; details: Mus musculus; procedure, shortened: as §4
P388 [20] = assay: Percent increase in life span when compound administered at 25 mg/kg against P388 leukemia cells in BDF1 mice; type: functional; details: Mus musculus; procedure, shortened: as §4
Mus musculus = assay: Tumor weight inhibition against human mammary MX-1 in Athymic mice after 50 mg/kg optimal dose; type: functional, organism-based; design: dose 50 mg/kg; details: at 50 mg/kg
Colon 26 [21] = assay: Percent in life span when compound administered at 50 mg/kg againstColon 26 cells in balb/C mice; type: functional, organism-based; design: dose 50 mg/kg; details: Mus musculus; procedure, shortened: as §3
L1210 [22] = assay: Percent increase in life span when compound administered at 12.5 mg/kg against L1210 leukemia cells in BDF1 mice; type: functional, organism-based; design: dose 12.5 mg/kg; details: Mus musculus; procedure, shortened: as §5
L1210 [23] = assay: Percent increase in life span when compound administered at 50 mg/kg against L1210 cisplatin resistant leukemia cells in BDF1 mice; IA=inactive; type: functional, organism-based; design: dose 50 mg/kg; details: Mus musculus; procedure, shortened: as §5
L1210 [24] = assay: Percent survivors when compound administered at 50 mg/kg against L1210 cisplatin resistant leukemia cells in BDF1 mice; IA=inactive; type: functional, organism-based; design: dose 50 mg/kg; details: Mus musculus; procedure, shortened: as §4
P388 [25] = assay: Percent survivors when compound administered at 100 mg/kg against P388 leukemia cells in BDF1 mice; type: functional, organism-based; design: dose 100 mg/kg; details: Mus musculus; procedure, shortened: as §4
P388 [26] = assay: Percent increase in life span when compound administered at 100 mg/kg against P388 leukemia cells in BDF1 mice; type: functional, organism-based; design: dose 100 mg/kg; details: Mus musculus; procedure, shortened: as §5
P388 [27] = assay: Percent survivors when compound administered at 12.5 mg/kg against P388 leukemia cells in BDF1 mice; type: functional, organism-based; design: dose 12.5 mg/kg; details: Mus musculus; procedure, shortened: as §4
P388 [28] = assay: Percent increase in life span when compound administered at 12.5 mg/kg against P388 leukemia cells in BDF1 mice; type: functional, organism-based; design: dose 12.5 mg/kg; details: Mus musculus; procedure, shortened: as §5

With “Platinum:Formic acid 9-formyloxy-3-methyl-2,4-dioxa-8,10-diaza-spiro[5.5]undec-9-yl ester” the Water solubility [1] was 100 mg/mL.
Work on “Platinum:3,3-Dichloro-8,15-dioxa-2,4-diaza-dispiro[5.2.5.2]hexadecane” yielded a Water solubility [1] of 0.2 mg/mL.
For “Platinum:Formic acid 9-formyloxy-2,4-dioxa-8,10-diaza-spiro[5.5]undec-9-yl ester”, the Increase (B16 [2]) was 61%, the Increase (B16 [3]) was 64% and 84% and the Survivors (B16 [4]) was 3%. The Survivors (B16 [5]) was 0%, the Increase (Colon 26 [6]) was 127% and the Survivors (Colon 26 [7]) was 0%. It also gave a Survivors (Colon 26 [8]) of 3%, a Survivors (L1210 [9]) of 50% and an Increase (L1210 [10]) of 172%. It also gave an Increase (L1210 [11]) of 168% and a Survivors (L1210 [12]) of 33%.
In the case of “Platinum:2,4,10,15-Tetraoxa-8,16-diaza-dispiro[5.2.6.2]heptadecane-11,14-dione”, the Increase (B16 [2]) is reported as 56%, the Survivors (B16 [4]) is reported as 0% and the Increase (Colon 26 [13]) is reported as 46%. For the same substance, the Survivors (Colon 26 [14]) was 0%, the Survivors (L1210 [15]) was 1% and the Increase (L1210 [16]) was 110%. It also gave an Increase (L1210 [17]) of 44%, a Survivors (L1210 [18]) of 0% and a Survivors (P388 [19]) of 1%. It also gave an Increase (P388 [20]) of 120%.
Work on CARBOPLATIN yielded an inhibition (Mus musculus) of 90%, an Increase (Colon 26 [21]) of 85% and a Survivors (Colon 26 [7]) of 17%. The Increase (L1210 [22]) was 35%, the Increase (L1210 [23]) was “inactive” and the Survivors (L1210 [24]) was “inactive”. It also gave a Survivors (P388 [25]) of 6% and an Increase (P388 [26]) of 144%.
Substance “Platinum:9,9-Dichloro-3-methyl-2,4-dioxa-8,10-diaza-spiro[5.5]undecane” has a Survivors (P388 [27]) of 1% and an Increase (P388 [28]) of 136%.
